In the library only some 1.5% were active in any assay of this set; here they are far more common.
NRP1-CendR mod = alters CendR peptide binding to human NRP-1; 0.85% of 360,000 active; AID 602438; FAM-RPARPAR peptide binding to NRP-1, fluorescence polarization; inhibition, % at 25 µM; O14786;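 active = inhibition or corrected inhibition above about 18%, plus a signal ratio from 0.5 to 1.5, limit read from the data, passing the limit was not always enough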
UCH37 DUB inh = human UCH37 deubiquitinating enzyme inhibition. Q9Y5K5. purified proteasome/UCH37, Ub-AMC cleavage fluorescence. inhibition, % (test concentration not listed). 0.33% of 330,000 active. AID 588478;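 active = mean inhibition over replicate wells above about 20%, limit read from the data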
Target sequence (Q9Y5K5 whole entry, looked up): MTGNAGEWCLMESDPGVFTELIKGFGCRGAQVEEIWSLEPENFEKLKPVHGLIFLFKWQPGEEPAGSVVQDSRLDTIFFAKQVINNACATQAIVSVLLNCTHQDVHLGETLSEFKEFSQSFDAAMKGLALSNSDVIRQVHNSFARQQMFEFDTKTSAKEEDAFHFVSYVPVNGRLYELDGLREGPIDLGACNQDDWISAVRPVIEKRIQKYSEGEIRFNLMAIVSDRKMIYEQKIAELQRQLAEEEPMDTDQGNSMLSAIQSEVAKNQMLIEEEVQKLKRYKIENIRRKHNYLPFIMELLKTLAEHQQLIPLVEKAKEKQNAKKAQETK
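system = Proteasome-associated human UCH37 deubiquitinase | amount = 0.15 nM proteasome as dispensed | medium = pH 7.4 Tris-HCl (50 mM) with ovalbumin, ATP-MgCl2, DTT | incubation = 30 min preincubation with enzyme, 25 min cleavage at room temperature | detection = AMC fluorescence 355/460 nm | read-out basis = percent inhibition | controls = no-proteasome and no-compound wells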
MT1-MMP act inh = blocks activation of human MT1-MMP | P50281 | HT1080 RFP-PRO-GFP cells, GFP/RFP ratio fluorescence, overnight; percent of plate control window, DMSO zero | GFP/RFP ratio change, % at 20 µM | 0.061% of 360,000 active | AID 651647;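 active = GFP/RFP ratio change of at least 30% with cell ATP level not reduced by more than half and red fluorescence within 50% of control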
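Test system: HT1080 RFP-PRO-GFP cells; Benchmarks: DMSO and RFP-L50D-GFP cell wells; Timing: cells overnight before dosing, compound overnight, 37 °C, 5% CO2; Compound: one 20 µM compound dose with 1% DMSO; Read-out: GFP/RFP fluorescence ratio.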
DAGLB inhibitor = diacylglycerol lipase beta (human) inhibition; HEK293T DAGLB membrane lysate, EnzChek fluorogenic substrate; inhibition, % at 5.17 µM; 0.059% of 340,000 active; Q8NCG7; in the data active = inhibition above about 34%
Fh CTSL1 inh = cathepsin L1 inhibition, PFM18AAP counter-screen; recombinant F. hepatica cathepsin L1, Z-Leu-Arg-MCA fluorescence; inhibition, % at 5.96 µM; 0.49% of 300,000 active; AID 1906;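 active = inhibition above the mean of all tested compounds plus 3 SD, set per screening campaign, cut at about 17% in these data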
Hits are given with their value; ! = not confirmed by another sample.

How did COc1ccc(CN(C)C(=O)[C@H]2O[C@@H](n3ccc(=O)[nH]c3=O)[C@H](O)[C@@H]2O)cc1OC do in these assays?
NRP1-CendR mod: inactive; MT1-MMP act inh: inactive

What do the screens show for `COCCNc1nc(-c2cc(-c3ccccc3)on2)cc(C(C)C)n1`?
NRP1-CendR mod: 26; UCH37 DUB inh: inactive; MT1-MMP act inh: inactive; DAGLB inhibitor: inactive; Fh CTSL1 inh: inactive

Results for Cc1ccc(C(=O)NNC(=O)C2CCN(Cc3ccccc3)CC2)cc1 ?
NRP1-CendR mod: inactive; UCH37 DUB inh: inactive; MT1-MMP act inh: inactive; DAGLB inhibitor: inactive; Fh CTSL1 inh: inactive

How did CCOc1cc(CNS(=O)(=O)c2cn(C)cn2)cc(OCC)c1OCC do in these assays?
NRP1-CendR mod: 22; UCH37 DUB inh: inactive; MT1-MMP act inh: inactive; DAGLB inhibitor: inactive; Fh CTSL1 inh: inactive

What do the screens show for `CCN(c1ccc(F)cc1)S(=O)(=O)c1cccc2nsnc12`?
NRP1-CendR mod: inactive; UCH37 DUB inh: inactive; MT1-MMP act inh: inactive; DAGLB inhibitor: inactive; Fh CTSL1 inh: inactive

What do the screens show for `CN(Cc1c(C(=O)NN=Cc2ccc(O)cc2)nnn1-c1nonc1N)c1ccccc1`?
UCH37 DUB inh: inactive

How did COCC(C)n1c(SCC(=O)Nc2ccc3c(c2)OCCO3)nc2ccccc2c1=O (stereo not drawn) do in these assays?
NRP1-CendR mod: 22; UCH37 DUB inh: inactive; MT1-MMP act inh: inactive; DAGLB inhibitor: inactive

Results for O=C(CCCNC(=O)/C(=C/c1ccc(F)cc1)NC(=O)c1ccccc1)OCc1ccccc1 ?
NRP1-CendR mod: inactive; UCH37 DUB inh: inactive; MT1-MMP act inh: inactive; DAGLB inhibitor: inactive; Fh CTSL1 inh: inactive

Results for CCn1nc(C)c(C=NNC(=S)Nc2ccc(Cl)cc2Cl)c1C ?
UCH37 DUB inh: inactive

How did CC(C)c1ccc(N2C(=O)C(Cl)=C(N3CCOCC3)C2=O)cc1 do in these assays?
NRP1-CendR mod: inactive; UCH37 DUB inh: inactive; MT1-MMP act inh: inactive; DAGLB inhibitor: inactive; Fh CTSL1 inh: inactive

Results for CCC(=O)c1ccc(OCC(=O)NCCC2=CCCCC2)c(OC)c1 ?
NRP1-CendR mod: inactive; UCH37 DUB inh: inactive; MT1-MMP act inh: inactive; DAGLB inhibitor: inactive; Fh CTSL1 inh: inactive

Results for CC1(c2ccc3noc(-c4ccc(F)cc4)c3c2)OCCO1 ?
NRP1-CendR mod: 27; UCH37 DUB inh: inactive; MT1-MMP act inh: inactive; DAGLB inhibitor: inactive; Fh CTSL1 inh: inactive

How did CCCCN(C)CCNC(=O)C(NC(=O)C1CCC(C)CC1)C(C)C (stereo not drawn) do in these assays?
NRP1-CendR mod: inactive; UCH37 DUB inh: inactive; MT1-MMP act inh: inactive; DAGLB inhibitor: inactive; Fh CTSL1 inh: 56

What do the screens show for `O=c1[nH]c(/C=C\c2ccc(O)c(Cl)c2)nc(O)c1[N+](=O)[O-]`?
NRP1-CendR mod: inactive; UCH37 DUB inh: 20.8; MT1-MMP act inh: inactive; DAGLB inhibitor: inactive; Fh CTSL1 inh: inactive

What do the screens show for `CC(C)(C)[C@H]1COC(=O)[C@H](NC(=O)OCC2c3ccccc3-c3ccccc32)C/C=C\C[C@@H](CC(=O)N[C@@H](CO)Cc2ccccc2)C(=O)N1`?
NRP1-CendR mod: 19; UCH37 DUB inh: inactive; MT1-MMP act inh: inactive; DAGLB inhibitor: inactive

Results for O=C(NN=Cc1ccc([N+](=O)[O-])cc1)c1ccc(COc2ccccc2-c2ccccc2)cc1 ?
UCH37 DUB inh: inactive

What do the screens show for `CC(C)C1C(C#N)=C(N)Oc2n[nH]c(-c3ccc4ccccc4c3)c21` (stereo not drawn)?
NRP1-CendR mod: 27; UCH37 DUB inh: inactive; MT1-MMP act inh: inactive; DAGLB inhibitor: inactive; Fh CTSL1 inh: inactive

How did O=C(Cn1cnc2ccccc2c1=O)N/N=C/c1ccc(Br)cc1 do in these assays?
NRP1-CendR mod: 23; MT1-MMP act inh: inactive; Fh CTSL1 inh: inactive

What do the screens show for `COC(=O)C(C(=O)NCC1CCCO1)C1CCCCCC1` (stereo not drawn)?
NRP1-CendR mod: inactive; UCH37 DUB inh: inactive; MT1-MMP act inh: inactive; DAGLB inhibitor: inactive; Fh CTSL1 inh: inactive

Results for CSCC[C@H](NC(=O)OC(C)(C)C)c1nnc(SCC(=O)Nc2ccc(C)cc2C)o1 ?
NRP1-CendR mod: inactive; UCH37 DUB inh: inactive; MT1-MMP act inh: inactive; DAGLB inhibitor: inactive; Fh CTSL1 inh: 68

Results for CNc1nc2cc([N+](=O)[O-])c([N+](=O)[O-])cc2nc1NC ?
NRP1-CendR mod: inactive; UCH37 DUB inh: 41; MT1-MMP act inh: inactive; DAGLB inhibitor: inactive; Fh CTSL1 inh: inactive

Screening data from PubChem BioAssay.
